Measured values: ChEMBL document CHEMBL3393048, “Discovery of potent cytotoxic ortho-aryl chalcones as new scaffold targeting tubulin and mitosis with affinity-based fluorescence” (J Med Chem, 2014)
Calls of active or inactive are those of the source. The rule behind the calls is not given here.

Assays:
[1] = test system: A549; assay: Induction of apoptosis in human A549 cells assessed as necrotic cells at 1 uM after 48 hrs by Annexin V-FITC/propidium iodide staining-based flow cytometry (reference value: 0.06%); type: functional
[2] = test system: MCF7; assay: Antiproliferative activity against human MCF7 cells after 48 hrs by SRB method; type: functional, cell-based; conditions: MCF7, 48 h
Summary of the method: (§1)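 SRB assay. Cells in DMEM high glucose with 10% FBS were seeded at 5000/well and grown 24 h; a day-0 plate was fixed at that point. Compounds were added in triplicate for 48 h. IC50 came from nonlinear regression of dose–response curves from at least two independent experiments.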

[3] = test system: HepG2; assay: Antiproliferative activity against human HepG2 cells after 48 hrs by SRB method; type: functional, cell-based; conditions: HepG2, 48 h; summary of the method: as §1
[4] = test system: MCF7; assay: Antiproliferative activity against doxorubicin-resistant human MCF7 cells after 48 hrs by SRB method; type: functional, cell-based; conditions: MCF7, 48 h; summary of the method: as §1
[5] = test system: A2780; assay: Drug resistance index, ratio of IC50 for taxol-resistant human A2780 cells to IC50 for human A2780 cells; type: functional
Summary of the method: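 Drug resistance index = IC50 in the resistant line / IC50 in its parental line. […] Pairs: A549/CDDP vs A549, MCF-7/DOX vs MCF-7, A2780/TAX vs A2780, HCT-8/VCT vs HCT-8.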

[6] = test system: A549; assay: Induction of apoptosis in human A549 cells assessed as total apoptotic cells at 0.25 uM after 48 hrs by Annexin V-FITC/propidium iodide staining-based flow cytometry; type: functional
[7] = test system: A549; assay: Induction of apoptosis in human A549 cells assessed as late apoptotic cells at 0.25 uM after 48 hrs by Annexin V-FITC/propidium iodide staining-based flow cytometry (reference value: 0.10%); type: functional
[8] = molecular target: Tubulin (Homo sapiens) (UniProt P68371+Q9H4B7+P0DPH7+P68366+Q13509+Q71U36+P04350+Q3ZCM7+P07437+P68363+Q9BQE3+Q6PEY2+Q13885+Q9BVA1+Q9BUF5); assay: Binding affinity to tubulin (unknown origin) at 4 uM after 30 mins by fluorescence assay; type: protein-complex assay
Summary of the method: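 Intrinsic fluorescence on tubulin binding. Compounds were mixed with tubulin (4 μM or 8 μM) in general tubulin buffer and incubated 30 min. Readings were excitation 430/emission 510 nm or excitation 365/emission 465 nm, with kinetic reads from mixing. ΔF = stable emission minus tubulin-only fluorescence. Optimal wavelengths were set by wavelength scanning.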

[9] = test system: A549; assay: Induction of apoptosis in human A549 cells assessed as necrotic cells at 0.25 uM after 48 hrs by Annexin V-FITC/propidium iodide staining-based flow cytometry (reference value: 0.06%); type: functional
[10] = test system: A549; assay: Induction of apoptosis in human A549 cells assessed as viable cells at 0.5 uM after 48 hrs by Annexin V-FITC/propidium iodide staining-based flow cytometry (reference value: 99.37%); type: functional; conditions: A549, 48 h, read-out: Activity
[11] = test system: A549; assay: Induction of apoptosis in human A549 cells assessed as early apoptotic cells at 0.75 uM after 48 hrs by Annexin V-FITC/propidium iodide staining-based flow cytometry (reference value: 0.47%); type: functional
[12] = test system: A549; assay: Induction of apoptosis in human A549 cells assessed as late apoptotic cells at 0.75 uM after 48 hrs by Annexin V-FITC/propidium iodide staining-based flow cytometry (reference value: 0.10%); type: functional
[13] = test system: A549; assay: Induction of apoptosis in human A549 cells assessed as necrotic cells at 0.75 uM after 48 hrs by Annexin V-FITC/propidium iodide staining-based flow cytometry (reference value: 0.06%); type: functional

- IC50 [2]: 230 nM
- IC50 [3]: 47 nM
- IC50 [4]: 45 nM
- Activity [8]: Active
SMILES: CN(C)c1ccc(/C=C/C(=O)c2ccccc2-c2ccc(F)cc2)cc1
- Activity [1]: 7.91%
- Ratio IC50 [5]: 0.52
- Activity [6]: 69.1%
- Activity [7]: 34.43%
- Activity [9]: 4.95%
- viability at 0.5 µM [10]: 12.3%
- Activity [11]: 36.61%
- Activity [12]: 45.45%
- Activity [13]: 9.38%
